Experimental data gathered from unrelated publications.
Compare with care: the assays were run in different laboratories.

Structure (SMILES) | system | conditions | endpoint | result
NCC(=O)Nc1ccc(-n2nc(C(F)(F)F)cc2-c2ccc3c(ccc4ccccc43)c2)cc1 | mouse, plasma | oral, 80 mg/kg, single dose | CL/F | 58.7 L/h/kg
Cc1nonc1Cn1nnc2c(N3CC[C@H](O)C3)nc(C(C)(C)C)nc21 | C57BL/6 mouse, plasma | intravenous | clearance | 1.79 L/h/kg
Cc1cc(C)nc(Nc2ncc(C(=O)NCCc3c(C)[nH]c4ccccc34)cn2)c1 | beagle dog, plasma | intravenous, 3 mg/kg | clearance | 0.6 L/h/kg
O=C(Nc1cccnn1)N1CCN([C@@H]2CCOc3cc(C(F)(F)F)ccc32)CC1 | male Sprague-Dawley rat, plasma | oral, 3 mg/kg | Tmax | 40.2 min
CN[C@H](CC(C)C)C(=O)N[C@H]1C(=O)N[C@@H](CC(N)=O)C(=O)N[C@H]2C(=O)NC3C(=O)N[C@H](C(=O)N[C@H](C(=O)NCCC[N+](C)(C)C)c4cc(O)cc(O)c4-c4cc3ccc4O)[C@H](O)c3ccc(c(Cl)c3)Oc3cc2cc(c3OC2OC(CO)C(O)[C@H](O)[C@@H]2O[C@H]2CC(C)(NCc3ccc(-c4ccc(Cl)cc4)cc3)[C@H](O)[C@H](C)O2)Oc2ccc(cc2Cl)[C@H]1O (stereo partly drawn) | mouse, plasma | intravenous, 50 mg/kg | clearance | 0.12 L/h/kg
C[C@]12CC[C@H](n3ccnc3)CC1=CC[C@@H]1[C@@H]2CC[C@]2(C)C(n3cnc4ccccc43)=CC[C@@H]12.Cl.Cl | male CD-1 mouse, plasma | intravenous, 1 mg/kg | C0 | 0.603 µg/mL
Cc1nc([C@@](C)(CC2CC2)NC(=O)c2cc(OCC(F)(F)F)c(C3CC3)cn2)no1 | C57BL/6 mouse, plasma | intravenous | clearance | 0.708 L/h/kg
N=c1c2c(-c3ccccc3)c(-c3ccccc3)n(Cc3ccccc3)c2ncn1[C@H]1CC[C@H](O)CC1 | male beagle dog, plasma | oral, 1 mg/kg, single dose | Cmax | 0.0815 µg/mL
C[C@]12CC[C@H](O)CC1=CC[C@@H]1[C@@H]2CC[C@]2(C)C(n3cnc4ccccc43)=CC[C@@H]12.Cl | mouse, plasma | intravenous, 1 mg/kg | C0 | 0.0983 µg/mL
Cl.Cl.O=C(CCN1CCCCC1)c1ccc(-c2ccc(C(=O)CCN3CCCCC3)cc2)cc1 | Sprague-Dawley rat, plasma | oral, 25 mg/kg | Tmax | 37.8 min
CCC[C@@](N)(CO)CCc1ccc(OCCCCCC(C)C)cc1 | dog, plasma | oral, 20 mg/kg, fasted | Cmax | 0.669 µM
CCN(CC)CCCC[C@H](NC(=O)[C@H](CC(C)C)NC(=O)[C@H](C)NC(=O)[C@H](Cc1ccccc1)NC(=O)c1ccc(C(C)(C)C)cc1)C(=O)N[C@@H](CO)C(=O)OC | male Swiss mouse, blood | intravenous, 3 mg/kg | clearance | 1.59 L/h/kg
